In ChEMBL document CHEMBL5705902, “Role of G Protein-Coupled Receptor Kinases 2 and 3 in μ-Opioid Receptor Desensitization and Internalization” (Mol Pharmacol, 2015) one finds inhibition, Activity and Met-Enk (600 nM) response, % of initial data, which are given here for one compound.

The target in assay [1] is Mu-type opioid receptor (Rattus norvegicus) (UniProt P33535). The assay is described as follows: Inhibition of HA-tagged rat MOPr in HEK293 cells assessed as prevention in DAMGO induced MOPr phosphorylation at Thr376 level at 30 uM preincubated for 30 mins by western blot analysis. Type of assay: functional, cell-based. In general terms: Immunoblotting shows a protein as a band on a membrane.
Target sequence in this assay (P33535 whole entry): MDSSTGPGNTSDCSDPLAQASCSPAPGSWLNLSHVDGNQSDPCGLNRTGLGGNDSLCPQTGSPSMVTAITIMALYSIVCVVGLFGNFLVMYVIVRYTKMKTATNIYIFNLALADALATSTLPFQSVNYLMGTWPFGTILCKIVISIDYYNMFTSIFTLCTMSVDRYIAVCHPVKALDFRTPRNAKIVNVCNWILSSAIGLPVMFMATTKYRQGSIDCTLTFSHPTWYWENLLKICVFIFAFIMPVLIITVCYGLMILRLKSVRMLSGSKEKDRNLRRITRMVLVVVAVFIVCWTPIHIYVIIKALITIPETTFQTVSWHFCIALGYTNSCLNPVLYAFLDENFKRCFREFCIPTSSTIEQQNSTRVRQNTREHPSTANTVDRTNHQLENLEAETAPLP

Assay [2] concerns the target Mu-type opioid receptor (Homo sapiens) (UniProt P35372). The assay is described as follows: Inhibition of HA-tagged MOPr (unknown origin) stably expressed in human U2OS cells assessed as reduction in DAMGO induced large recruitment of arrestin-3 translocation at 30 uM preincubated for 30 mins by DiscoveRx PathHunter assay. The class given is functional, cell-based. The gist of the method: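 PathHunter U2OS cells stably express tagged human MOPr and tagged arrestin-3. Recruitment reconstitutes β-galactosidase, read by luminescence. DAMGO 10 μM was applied for 90 min, with inhibitor (30 μM) added 30 min before; n = 3.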

Assay [3] deals with Mu-type opioid receptor (Rattus norvegicus) (UniProt P33535). The assay is described as follows: Inhibition of HA-tagged rat MOPr stably expressing in HEK293 cells assessed as increase in DAMGO-induced Elk1 phosphorylation level at 30 uM preincubated for 30 mins by westernblot analysis. The class given is functional, cell-based. The gist of the method: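 HA-MOPr HEK 293 cells were serum-starved 24 h and pretreated with inhibitor (30 μM) for 30 min, then given DAMGO 10 μM for 5 min.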
Target sequence in this assay (P33535 whole entry): as above

Assay [4] deals with Ribosomal protein S6 kinase beta-1 (Homo sapiens) (UniProt P23443). The assay is described as follows: Inhibition of human S6K1 assessed as remaining activity at 1 uM in presence of 32ATP relative to control. The method, boiled down: (§1)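 Express panel of 52 purified human kinases run in vitro. Kinase activity was measured directly by a radioactive filter-binding assay with ³²ATP, at ATP levels at or below each kinase's calculated Km for ATP. The compound was tested at 1 μM. Each assay was run in duplicate, and activity is given as the mean percentage (with S.D.) of activity without inhibitor.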
Ribosomal protein S6 kinase beta-1 (Homo sapiens), sequence (P23443 whole entry, looked up): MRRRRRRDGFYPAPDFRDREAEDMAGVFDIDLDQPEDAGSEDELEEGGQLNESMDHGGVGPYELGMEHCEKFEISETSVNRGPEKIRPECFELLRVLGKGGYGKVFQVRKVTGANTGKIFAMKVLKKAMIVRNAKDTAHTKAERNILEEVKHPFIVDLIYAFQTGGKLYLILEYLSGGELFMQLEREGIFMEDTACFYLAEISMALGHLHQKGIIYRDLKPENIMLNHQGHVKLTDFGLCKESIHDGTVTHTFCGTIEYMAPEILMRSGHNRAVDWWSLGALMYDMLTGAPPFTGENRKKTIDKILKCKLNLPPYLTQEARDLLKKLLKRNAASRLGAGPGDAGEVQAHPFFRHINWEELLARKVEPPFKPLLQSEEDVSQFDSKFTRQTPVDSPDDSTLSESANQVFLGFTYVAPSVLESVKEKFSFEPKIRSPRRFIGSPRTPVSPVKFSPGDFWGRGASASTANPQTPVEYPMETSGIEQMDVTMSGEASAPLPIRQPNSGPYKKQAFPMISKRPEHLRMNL

The target in assay [5] is Rho-associated protein kinase 2 (Homo sapiens) (UniProt O75116). The assay is described as follows: Inhibition of human ROCK 2 assessed as remaining activity at 1 uM in presence of 32ATP relative to control. The method, boiled down: as §1
Rho-associated protein kinase 2 (Homo sapiens), sequence (O75116 whole entry, looked up): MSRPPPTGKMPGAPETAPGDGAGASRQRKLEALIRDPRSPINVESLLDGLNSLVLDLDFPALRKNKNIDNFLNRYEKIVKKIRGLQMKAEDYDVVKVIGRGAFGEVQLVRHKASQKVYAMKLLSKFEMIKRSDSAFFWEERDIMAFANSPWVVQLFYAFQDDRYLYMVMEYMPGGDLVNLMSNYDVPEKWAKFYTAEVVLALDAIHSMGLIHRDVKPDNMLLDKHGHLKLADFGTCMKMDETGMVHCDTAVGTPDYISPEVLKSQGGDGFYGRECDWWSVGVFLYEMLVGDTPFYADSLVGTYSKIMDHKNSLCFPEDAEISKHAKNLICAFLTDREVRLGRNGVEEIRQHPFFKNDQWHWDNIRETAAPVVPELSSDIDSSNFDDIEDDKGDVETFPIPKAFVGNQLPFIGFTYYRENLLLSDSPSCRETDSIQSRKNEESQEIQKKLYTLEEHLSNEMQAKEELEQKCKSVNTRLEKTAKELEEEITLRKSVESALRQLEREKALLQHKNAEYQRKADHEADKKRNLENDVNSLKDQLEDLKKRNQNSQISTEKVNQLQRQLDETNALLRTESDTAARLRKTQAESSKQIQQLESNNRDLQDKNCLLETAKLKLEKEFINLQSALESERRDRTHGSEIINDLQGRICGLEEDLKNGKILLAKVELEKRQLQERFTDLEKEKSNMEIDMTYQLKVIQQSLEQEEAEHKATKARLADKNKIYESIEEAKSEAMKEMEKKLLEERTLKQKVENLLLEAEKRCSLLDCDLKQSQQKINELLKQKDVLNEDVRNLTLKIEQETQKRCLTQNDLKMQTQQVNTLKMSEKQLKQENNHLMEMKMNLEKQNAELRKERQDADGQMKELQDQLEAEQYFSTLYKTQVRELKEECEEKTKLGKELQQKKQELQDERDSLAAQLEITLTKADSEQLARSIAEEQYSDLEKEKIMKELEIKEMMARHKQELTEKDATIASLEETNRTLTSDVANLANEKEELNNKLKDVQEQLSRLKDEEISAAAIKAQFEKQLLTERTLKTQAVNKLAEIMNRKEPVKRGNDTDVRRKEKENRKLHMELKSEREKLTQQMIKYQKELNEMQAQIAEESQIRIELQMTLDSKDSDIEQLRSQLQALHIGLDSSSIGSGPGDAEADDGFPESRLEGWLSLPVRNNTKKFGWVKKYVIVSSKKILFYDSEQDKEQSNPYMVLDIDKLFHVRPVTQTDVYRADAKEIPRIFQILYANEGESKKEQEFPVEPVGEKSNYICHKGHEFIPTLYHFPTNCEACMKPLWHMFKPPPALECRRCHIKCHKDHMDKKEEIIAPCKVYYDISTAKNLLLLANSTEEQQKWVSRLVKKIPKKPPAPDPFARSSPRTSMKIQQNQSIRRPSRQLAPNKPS
Assay [6] deals with Calcium/calmodulin-dependent protein kinase type 1 (Homo sapiens) (UniProt Q14012). Put plainly: Inhibition of human CAMK1 assessed as remaining activity at 1 uM in presence of 32ATP relative to control. The method, boiled down:
(§2)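 Express screen of 52 purified human kinases run as a radioactive filter-binding assay with 32ATP, at 1 μM inhibitor. ATP was at or below each kinase's calculated Km. Activity is given as percent of the activity without inhibitor. Run in duplicate; mean with S.D.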

The target in assay [7] is Mitogen-activated protein kinase 14 (Homo sapiens) (UniProt Q16539). Put plainly: Inhibition of human p38a MAPK assessed as remaining activity at 1 uM in presence of 32ATP relative to control. The method, boiled down: as §1
Mitogen-activated protein kinase 14 (Homo sapiens), sequence (Q16539 whole entry): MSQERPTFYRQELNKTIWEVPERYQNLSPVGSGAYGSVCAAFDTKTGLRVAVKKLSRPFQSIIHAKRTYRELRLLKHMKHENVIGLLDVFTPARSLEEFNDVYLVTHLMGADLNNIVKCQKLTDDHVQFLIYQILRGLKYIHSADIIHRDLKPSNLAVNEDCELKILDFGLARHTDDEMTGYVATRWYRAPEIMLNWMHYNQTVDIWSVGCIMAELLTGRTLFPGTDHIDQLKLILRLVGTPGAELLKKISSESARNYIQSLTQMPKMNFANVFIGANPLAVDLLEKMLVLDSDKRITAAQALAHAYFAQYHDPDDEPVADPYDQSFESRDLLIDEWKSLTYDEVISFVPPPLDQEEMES
In assay [8] the target is Proto-oncogene tyrosine-protein kinase Src (Homo sapiens) (UniProt P12931). Put plainly: Inhibition of human Src assessed as remaining activity at 1 uM in presence of 32ATP relative to control. The method, boiled down:
as §1

Assay [9] concerns the target c-Jun N-terminal kinase, JNK (Homo sapiens) (UniProt P45983+P53779+P45984). Put plainly: Inhibition of JNK (unknown origin) at 1 uM in presence of 32ATP relative to control. The class given is protein assay. The method, boiled down:
as §2

In assay [10] the target is Mu-type opioid receptor (Rattus norvegicus) (UniProt P33535). The assay is described as follows: Inhibition of MOPr desensitization in wistar rat LC neuron cells assessed as Met-Enk response at 3 uM incubated for 15 mins relative to control.
Target sequence in this assay (P33535 whole entry): as the sequence (P33535 whole entry) above
For assay [11] the target is unchanged. The assay is described as follows: Inhibition of MOPr desensitization (unknown origin) assessed as reduction in the morphine induced desensitization at 3 to 30 uM incubated for 15 mins. Conditions: dose 3-30 µM.
Target sequence in this assay (P33535 whole entry, looked up): as the sequence (P33535 whole entry) above

Molecules are shown by their SMILES. Calls of active or inactive are those of the source. The rule behind the calls is not given here.

Mu-type opioid receptor (Homo sapiens), sequence (P35372 whole entry): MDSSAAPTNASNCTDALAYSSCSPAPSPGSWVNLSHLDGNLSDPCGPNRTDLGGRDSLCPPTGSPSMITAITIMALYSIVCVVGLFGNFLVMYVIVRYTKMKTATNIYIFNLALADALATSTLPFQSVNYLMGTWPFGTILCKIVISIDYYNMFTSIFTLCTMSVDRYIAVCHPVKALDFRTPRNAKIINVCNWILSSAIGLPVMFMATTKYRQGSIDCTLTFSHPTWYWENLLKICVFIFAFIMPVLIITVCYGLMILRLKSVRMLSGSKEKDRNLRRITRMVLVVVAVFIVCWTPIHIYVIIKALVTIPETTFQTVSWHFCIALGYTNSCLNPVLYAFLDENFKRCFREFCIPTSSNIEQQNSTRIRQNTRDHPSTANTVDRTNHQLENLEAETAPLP
Calcium/calmodulin-dependent protein kinase type 1 (Homo sapiens), sequence (Q14012 whole entry, looked up): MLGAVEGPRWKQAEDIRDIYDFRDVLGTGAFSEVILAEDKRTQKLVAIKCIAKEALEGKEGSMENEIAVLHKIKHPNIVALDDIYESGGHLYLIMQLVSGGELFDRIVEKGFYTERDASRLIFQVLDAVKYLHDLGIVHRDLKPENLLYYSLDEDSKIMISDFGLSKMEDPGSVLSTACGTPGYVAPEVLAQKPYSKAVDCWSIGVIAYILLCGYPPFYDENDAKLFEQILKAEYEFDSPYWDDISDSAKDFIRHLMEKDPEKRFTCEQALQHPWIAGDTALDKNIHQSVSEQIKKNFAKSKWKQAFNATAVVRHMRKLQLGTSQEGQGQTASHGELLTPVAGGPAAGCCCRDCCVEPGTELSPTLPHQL
Proto-oncogene tyrosine-protein kinase Src (Homo sapiens), sequence (P12931 2-536 limits assumed): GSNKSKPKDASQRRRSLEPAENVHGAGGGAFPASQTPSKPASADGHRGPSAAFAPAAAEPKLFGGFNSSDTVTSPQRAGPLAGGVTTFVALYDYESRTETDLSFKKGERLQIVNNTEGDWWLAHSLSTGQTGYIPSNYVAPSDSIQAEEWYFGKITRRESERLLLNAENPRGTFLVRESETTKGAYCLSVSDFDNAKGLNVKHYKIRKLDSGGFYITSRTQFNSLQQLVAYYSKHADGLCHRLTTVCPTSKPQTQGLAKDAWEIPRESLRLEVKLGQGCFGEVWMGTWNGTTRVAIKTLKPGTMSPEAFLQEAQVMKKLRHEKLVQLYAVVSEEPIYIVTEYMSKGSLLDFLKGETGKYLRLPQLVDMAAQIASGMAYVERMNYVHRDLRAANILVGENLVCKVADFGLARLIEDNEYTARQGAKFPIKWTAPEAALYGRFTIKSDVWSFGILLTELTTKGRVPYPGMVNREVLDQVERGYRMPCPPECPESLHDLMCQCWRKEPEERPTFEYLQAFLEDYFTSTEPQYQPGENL

In general, inhibition refers to the change of the read-out against control, counted positive when it falls. For the compound `Cn1c(CNc2cccc(C(=O)NCc3ccccc3C(F)(F)F)c2)nnc1-c1ccncc1`, the inhibition entry in assay [1], in assay [2] and in assay [11] was “Active” throughout. Moreover, the inhibition entry in assay [3] is “inactive”. Besides, the Activity in [4] was 47%; in assay [5], 53%; in assay [6], 101%; in assay [7], 101%; in [8], 104%. In addition, the inhibition in [9] was less than 20%. In addition, the Met-Enk (600 nM) response, % of initial in assay [10] turned out to be 94%.
